# Measured values from ChEMBL document CHEMBL1127543, “Dual angiotensin converting enzyme/thromboxane synthase inhibitors” (J Med Chem, 1994).
# Activity calls are given as the source filed them. The calls are words filed in the database; no cut-off is given here.
# Legend:
# [1] = target: T1, Thromboxane-A synthase (Homo sapiens, UniProt P24557); test: Tested for 50% inhibition of thromboxane synthase (TxS) in human platelets (in vitro)
# T1 sequence (P24557 whole entry): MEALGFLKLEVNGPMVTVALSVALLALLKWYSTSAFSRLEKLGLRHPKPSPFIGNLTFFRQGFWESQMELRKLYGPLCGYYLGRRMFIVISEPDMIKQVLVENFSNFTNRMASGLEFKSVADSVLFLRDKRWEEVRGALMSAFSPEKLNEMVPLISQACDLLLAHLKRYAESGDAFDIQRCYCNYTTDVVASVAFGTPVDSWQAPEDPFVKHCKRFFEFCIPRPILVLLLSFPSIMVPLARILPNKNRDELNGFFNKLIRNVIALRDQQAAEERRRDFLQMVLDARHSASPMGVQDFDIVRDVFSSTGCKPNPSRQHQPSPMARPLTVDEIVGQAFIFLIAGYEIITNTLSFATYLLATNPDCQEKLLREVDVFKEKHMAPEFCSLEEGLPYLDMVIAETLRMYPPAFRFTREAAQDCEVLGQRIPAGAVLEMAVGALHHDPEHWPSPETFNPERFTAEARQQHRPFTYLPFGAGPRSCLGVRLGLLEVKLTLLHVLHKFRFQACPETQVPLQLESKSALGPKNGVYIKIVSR
# Procedure, shortened: (§1)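 IC50 was obtained graphically from a range of compound concentrations within the linear range of the assay. Determinations were made in duplicate and repeated once.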
# [2] = target: T2, Angiotensin-converting enzyme (Oryctolagus cuniculus, UniProt P12822); test: Tested for 50% inhibition of Angiotensin converting enzyme(ACE) obtained from rabbit lung (in vitro)
# T2 sequence (P12822 whole entry): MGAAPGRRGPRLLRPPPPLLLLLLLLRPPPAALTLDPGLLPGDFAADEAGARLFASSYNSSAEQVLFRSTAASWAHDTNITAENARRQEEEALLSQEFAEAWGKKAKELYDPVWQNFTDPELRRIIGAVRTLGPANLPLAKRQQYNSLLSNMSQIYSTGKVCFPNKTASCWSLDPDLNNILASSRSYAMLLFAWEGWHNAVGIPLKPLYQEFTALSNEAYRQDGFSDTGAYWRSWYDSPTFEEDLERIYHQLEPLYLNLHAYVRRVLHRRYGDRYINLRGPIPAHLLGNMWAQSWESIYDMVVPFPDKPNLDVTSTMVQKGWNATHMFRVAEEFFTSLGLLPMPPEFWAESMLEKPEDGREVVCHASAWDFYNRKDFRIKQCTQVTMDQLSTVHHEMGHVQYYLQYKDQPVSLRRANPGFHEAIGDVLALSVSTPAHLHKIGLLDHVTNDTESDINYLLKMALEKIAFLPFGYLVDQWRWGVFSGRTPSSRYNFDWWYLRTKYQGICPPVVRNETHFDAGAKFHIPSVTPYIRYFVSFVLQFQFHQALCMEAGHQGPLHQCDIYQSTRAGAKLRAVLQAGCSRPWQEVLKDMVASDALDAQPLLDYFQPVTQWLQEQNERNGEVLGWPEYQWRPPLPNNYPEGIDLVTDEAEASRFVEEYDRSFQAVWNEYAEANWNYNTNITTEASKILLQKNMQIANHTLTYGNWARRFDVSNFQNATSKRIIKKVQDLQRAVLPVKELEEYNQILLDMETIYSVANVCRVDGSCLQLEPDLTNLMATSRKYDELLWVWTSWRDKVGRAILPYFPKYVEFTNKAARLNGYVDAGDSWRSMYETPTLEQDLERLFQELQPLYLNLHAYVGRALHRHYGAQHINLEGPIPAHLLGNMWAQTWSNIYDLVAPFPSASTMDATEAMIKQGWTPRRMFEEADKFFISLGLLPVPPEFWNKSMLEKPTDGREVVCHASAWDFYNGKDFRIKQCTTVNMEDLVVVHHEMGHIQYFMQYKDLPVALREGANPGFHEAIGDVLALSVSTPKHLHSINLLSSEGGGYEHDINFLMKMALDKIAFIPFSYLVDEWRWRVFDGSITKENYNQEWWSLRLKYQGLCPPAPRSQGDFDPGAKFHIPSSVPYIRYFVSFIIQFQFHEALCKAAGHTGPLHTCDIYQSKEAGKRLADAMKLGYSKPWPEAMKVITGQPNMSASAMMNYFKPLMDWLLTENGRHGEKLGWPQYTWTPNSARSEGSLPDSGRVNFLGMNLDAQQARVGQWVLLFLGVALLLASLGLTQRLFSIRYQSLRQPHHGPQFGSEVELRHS
# Procedure, shortened: (§2)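 ACE was partially purified from rabbit lung and incubated with the synthetic substrate Hip-His-Leu. The hippuric acid product was measured spectrophotometrically. IC50 was read graphically from a range of inhibitor concentrations within the assay's linear range. Each determination was done in duplicate and repeated once.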
# [3] = system: Rattus norvegicus; test: Tested for percent inhibition of maximum angiotensin I (AI) pressor response in rats on oral administration of 300 mg/kg after 2 hr; assay type: functional
# Procedure, shortened: (§3)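 Conscious catheterized SHR were prepared as for blood pressure recording. At set times after dosing, angiotensin I was injected intraarterially in 0.5 mL. The rise in arterial pressure was recorded and expressed as percent inhibition of the angiotensin I pressor response.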
# [4] = system: Rattus norvegicus; test: Antihypertensive activity was measured in spontaneously hypertensive rat (SHR) by measuring the blood pressure after 24 hours on interarterial administration at dose of 1 mg/kg; Not significant; assay type: functional, organism-based; parameters: dose 1 mg/kg; conditions: Artery
# Procedure, shortened: (§4)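 Conscious, fully ambulatory SHR (250–280 g) were fitted with an arterial catheter led through an infusion swivel inside a protective spring. After 24 h recovery from surgery, rats were housed singly. Mean arterial pressure was recorded continuously after dosing over a 6-h period, with later readings up to 24 h. Rats had chow and tap water freely under a 12-h light cycle.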
# [5] = system: Rattus norvegicus; test: Antihypertensive activity was measured in spontaneously hypertensive rat (SHR) by measuring the blood pressure on interarterial administration at dose of 1 mg/kg after 4 h; assay type: functional, Artery; procedure, shortened: as §4
# [6] = system: Rattus norvegicus; test: Tested for percent inhibition of maximum angiotensin I (AI) pressor response in rats on oral administration of 300 mg/kg after 4 hr; assay type: functional; procedure, shortened: as §3
# [7] = organism: Rattus norvegicus; conditions: 10 mg/kg
# [8] = system: Rattus norvegicus; test: Antihypertensive activity was measured in spontaneously hypertensive rat (SHR) by measuring the maximum blood pressure when administered orally at dose of 10 mg/kg after 4 h; assay type: functional; conditions: route oral; procedure, shortened: as §4
# [9] = target: T1, Thromboxane-A synthase; test: Tested for 50% inhibition of thromboxane synthase (TxS) in human platelets (in vitro); Not active; procedure, shortened: as §1
# [10] = system: Rattus norvegicus; test: Antihypertensive activity was measured in spontaneously hypertensive rat (SHR) by measuring the blood pressure after 24 hours when administered orally at dose of 5 mg/kg; assay type: functional; conditions: route oral
# Procedure, shortened: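 Conscious, unrestrained, fully ambulatory SHR (250–280 g) fed normal pellet chow with free access to tap water, on a 12-h light cycle. Oral dosing used a vehicle at 1 mL/kg po. The read-out was the change in mean arterial pressure from control.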
# [11] = system: Rattus norvegicus; test: Antihypertensive activity was measured in spontaneously hypertensive rat (SHR) by measuring the maximum blood pressure when administered orally at dose of 5 mg/kg after 3 h; assay type: functional; conditions: route oral; procedure, shortened: as §4
# [12] = target: T2, Angiotensin-converting enzyme; test: Tested for 50% inhibition of Angiotensin converting enzyme(ACE) obtained from rabbit lung (in vitro); Not active; procedure, shortened: as §2
# [13] = system: Rattus norvegicus; test: Tested for percent inhibition of maximum angiotensin I (AI) pressor response in rats on oral administration of 300 mg/kg after 0.5 hr; assay type: functional; procedure, shortened: as §3
# [14] = system: Rattus norvegicus; test: Antihypertensive activity was measured in spontaneously hypertensive rat (SHR) by measuring the blood pressure on interarterial administration at dose of 1 mg/kg; Not significant; assay type: functional, organism-based; parameters: dose 1 mg/kg; conditions: Artery; procedure, shortened: as §4
# [15] = organism: Rattus norvegicus; conditions: 30 mg/kg
# [16] = system: Rattus norvegicus; test: Antihypertensive activity was measured in spontaneously hypertensive rat (SHR) by measuring the maximum blood pressure when administered orally at dose of 30 mg/kg after 4 h; assay type: functional; conditions: route oral; procedure, shortened: as §4
Structure (SMILES),IC50 [1] [nM],IC50 [2] [nM],IC50 [9],IC50 [12],further results
Cn1c(-c2cccnc2)c(CCCCCC(=O)N2CCC(NCCCC[C@H](N[C@@H]3CCc4ccccc4N(CC(=O)[O-])C3=O)C(=O)[O-])CC2)c2cc(Cl)ccc21.[Na+].[Na+],20,12,–,–,inhibition in vivo at 300 mg/kg [3]: 76%; Delta blood pressure [4]: inactive; Max delta BP [5]: -24 mmHg; inhibition in vivo at 300 mg/kg [6]: 51%; Delta blood pressure [7]: inactive; Max delta BP [8]: -35 mmHg
"CCOC(=O)C(CCc1ccccc1)NC(C)C(=O)N1CCC[C@H]1C(=O)O (single isomer, unassigned)",–,–,Not Active,–,Delta blood pressure [10]: -17 mmHg; inhibition in vivo at 300 mg/kg [3]: 100%; Max delta BP [11]: -28 mmHg
O=C([O-])CN1C(=O)C(OP(=O)([O-])CCCCc2ccccc2)CCc2ccccc21.[Na+].[Na+] (stereo unspecified),–,20,Not Active,–,–
Cc1c(-c2cccnc2)n(CCCCCCCC(=O)O[C@@H]2C[C@H](N[C@@H](CCc3ccccc3)C(=O)O)C(=O)N(CC(=O)O)c3ccccc32)c2ccccc12,20,90,–,–,–
Cc1c(-c2cccnc2)n(CCCCC(=O)O)c2ccccc12,–,–,–,Not Active,–
CCOP(=O)(O)CCCCn1c(-c2cccnc2)c(C)c2ccccc21.Cl,9,–,–,Not Active,–
Cn1c(-c2cccnc2)c(CCCCCC(=O)O)c2cc(Cl)ccc21,–,–,–,Not Active,–
Cn1c(-c2cccnc2)c(CCCCCC(=O)NCCCC[C@H](N[C@@H]2CCc3ccccc3N(CC(=O)O)C2=O)C(=O)O)c2cc(Cl)ccc21,4,6,–,–,inhibition in vivo at 300 mg/kg [13]: 81%; Max delta BP [14]: inactive; Delta blood pressure [4]: inactive
CC(=O)O[C@@H]1C[C@H](N[C@@H](CCc2ccccc2)C(=O)O)C(=O)N(CC(=O)O)c2ccccc21,–,6,–,–,–
O=C(O)CN1C(=O)[C@@H](N[C@@H](CCCCNCCO)C(=O)O)CCc2ccccc21,–,7,Not Active,–,Delta blood pressure [15]: inactive; Max delta BP [16]: -28 mmHg; inhibition in vivo at 300 mg/kg [6]: 84%
